Measurements reported in ChEMBL document CHEMBL1138362, “Dihydro-alkylthio-benzyl-oxopyrimidines as inhibitors of reverse transcriptase: synthesis and rationalization of the biological data on both wild-type enzyme and relevant clinical mutants” (J Med Chem, 2007).

Legend:
[1] = biological target: Human immunodeficiency virus type 1 reverse transcriptase (Human immunodeficiency virus 1) (UniProt Q72547); test: Antiviral activity against wild type HIV1 reverse transcriptase
[2] = system: Human immunodeficiency virus 1 [K103N]; test: Antiviral activity against HIV1 reverse transcriptase K103N mutant
[3] = system: Human immunodeficiency virus type 1 reverse transcriptase (Human immunodeficiency virus 1), Q72547 [Y181I]; test: Antiviral activity against HIV1 reverse transcriptase Y181I mutant
[4] = system: Human immunodeficiency virus 1; test: Antiviral activity against wild type HIV1 NL4-3 in MT4 cells after 5 days by MTT method; format: functional, organism-based; conditions: Human immunodeficiency virus 1, NL4-3, MT4, 120 h
Method in brief: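 MT-4 lymphoid cells, infected with HIV-1 or mock-infected (for cytotoxicity), held with a range of drug concentrations; viable cells scored at day 5 post-infection by tetrazolium (MTT) colorimetry.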

[5] = system: Human immunodeficiency virus 1; test: Antiviral activity against HIV1 with reverse transcriptase K103N mutation in MT4 cells after 5 days by MTT method; format: functional, organism-based; conditions: Human immunodeficiency virus 1, MT4, 120 h
Method in brief: (§1)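 MT-4 cells from the NIH AIDS Reagent Program were infected with mutant HIV-1 (K103N or Y188L, from the MRC Centralised Facility) in the presence of graded drug concentrations. Mock-infected cells were used for cytotoxicity. Viable cells were counted by MTT colorimetry at day 5 post-infection.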

[6] = system: Human immunodeficiency virus 1; test: Antiviral activity against HIV1 with reverse transcriptase Y181C mutation in MT4 cells after 5 days by MTT method; format: functional, organism-based; conditions: Human immunodeficiency virus 1, MT4, 120 h
[7] = system: Human immunodeficiency virus 1; test: Antiviral activity against HIV1 with reverse transcriptase Y188L mutation in MT4 cells after 5 days by MTT method; format: functional, organism-based; conditions: Human immunodeficiency virus 1, MT4, 120 h; method in brief: as §1

**Q.** How did the ID50 [1] turn out when `COc1ccc(CCSc2nc(C(C)c3c(Cl)cccc3Cl)c(C)c(=O)[nH]2)cc1` (centres undefined) was run?
**A.** 0.593 µM

**Q.** And the ID50 [2]?
**A.** > 20 µM

**Q.** And the ID50 [3]?
**A.** > 20 µM

**Q.** And the EC50 [4]?
**A.** 0.0002 µM

**Q.** What about the EC50 [5] of the same compound?
**A.** 6.57 µM

**Q.** And the EC50 [6]?
**A.** 3.76 µM

**Q.** What about the EC50 [7] of the same compound?
**A.** 8.17 µM

**Q.** What does the source list for `CCc1c(Cc2c(F)cccc2F)nc(SCc2ccc(OC)cc2)[nH]c1=O`?
**A.** ID50 [1]: 0.03 µM; ID50 [2]: > 20 µM; ID50 [3]: > 20 µM; EC50 [4]: 0.012 µM; EC50 [5]: 10.3 µM; EC50 [6]: 1.45 µM; EC50 [7]: > 62.2 µM

**Q.** How did the ID50 [1] turn out when `CCc1c(Cc2c(F)cccc2F)nc(SCCc2ccc(OC)cc2)[nH]c1=O` was run?
**A.** 0.022 µM

**Q.** What about the ID50 [2] of the same compound?
**A.** > 20 µM

**Q.** What about the ID50 [3] of the same compound?
**A.** > 20 µM

**Q.** And the EC50 [4]?
**A.** 0.0002 µM

**Q.** And the EC50 [5]?
**A.** 1.92 µM

**Q.** What about the EC50 [6] of the same compound?
**A.** 2.78 µM

**Q.** What about the EC50 [7] of the same compound?
**A.** > 60.1 µM

**Q.** For `COc1ccc(CSc2nc(C(C)c3c(Cl)cccc3Cl)c(C)c(=O)[nH]2)cc1` (centres undefined), which ID50 [1] is on record?
**A.** 0.77 µM

**Q.** What about the ID50 [2] of the same compound?
**A.** > 20 µM

**Q.** And the ID50 [3]?
**A.** > 20 µM

**Q.** And the EC50 [4]?
**A.** 0.0011 µM

**Q.** What about the EC50 [5] of the same compound?
**A.** 6.72 µM

**Q.** And the EC50 [6]?
**A.** 1.73 µM

**Q.** Which ID50 [1] does the source give for `COc1ccc(/C=C/Sc2nc(Cc3c(Cl)cccc3Cl)c(C)c(=O)[nH]2)cc1` here?
**A.** 1.98 µM

**Q.** What about the ID50 [2] of the same compound?
**A.** > 20 µM

**Q.** What about the ID50 [3] of the same compound?
**A.** > 20 µM

**Q.** And the EC50 [4]?
**A.** > 57.7 µM

**Q.** What about the EC50 [5] of the same compound?
**A.** > 57.7 µM

**Q.** What about the EC50 [6] of the same compound?
**A.** > 57.7 µM

**Q.** And the EC50 [7]?
**A.** > 57.7 µM

**Q.** For `CCc1c(Cc2c(Cl)cccc2Cl)nc(SC/C=C/c2ccc([N+](=O)[O-])cc2)[nH]c1=O`, which ID50 [1] is on record?
**A.** 2.5 µM

**Q.** What about the ID50 [2] of the same compound?
**A.** > 20 µM

**Q.** What about the ID50 [3] of the same compound?
**A.** > 20 µM

**Q.** And the EC50 [4]?
**A.** 0.61 µM

**Q.** And the EC50 [5]?
**A.** > 32.1 µM

**Q.** And the EC50 [6]?
**A.** 4.2 µM

**Q.** What about the EC50 [7] of the same compound?
**A.** > 32.1 µM

**Q.** For `Cc1c(C(C)c2c(Cl)cccc2Cl)nc(SCc2ccc([N+](=O)[O-])cc2)[nH]c1=O` (centres undefined), which ID50 [1] is on record?
**A.** 0.408 µM

**Q.** What about the ID50 [2] of the same compound?
**A.** > 20 µM

**Q.** And the ID50 [3]?
**A.** > 20 µM

**Q.** And the EC50 [4]?
**A.** 0.019 µM

**Q.** What about the EC50 [5] of the same compound?
**A.** 6.22 µM

**Q.** What about the EC50 [6] of the same compound?
**A.** 7.15 µM

**Q.** And the EC50 [7]?
**A.** 9.95 µM

**Q.** `Cc1c(Cc2c(Cl)cccc2Cl)nc(SC/C=C/c2ccc(N(C)C)cc2)[nH]c1=O` was tested. Which ID50 [1] did it give?
**A.** 0.778 µM

**Q.** And the ID50 [2]?
**A.** > 20 µM

**Q.** And the ID50 [3]?
**A.** > 20 µM

**Q.** What about the EC50 [4] of the same compound?
**A.** > 54.4 µM

**Q.** And the EC50 [5]?
**A.** > 54.4 µM

**Q.** And the EC50 [6]?
**A.** > 54.4 µM

**Q.** What about the EC50 [7] of the same compound?
**A.** > 54.4 µM

**Q.** Which ID50 [1] does the source give for `CCc1c(Cc2c(F)cccc2F)nc(SCc2ccc([N+](=O)[O-])cc2)[nH]c1=O` here?
**A.** 0.07 µM

**Q.** And the ID50 [2]?
**A.** > 20 µM

**Q.** And the ID50 [3]?
**A.** > 20 µM

**Q.** What about the EC50 [4] of the same compound?
**A.** 0.074 µM

**Q.** What about the EC50 [5] of the same compound?
**A.** 10.6 µM

**Q.** And the EC50 [6]?
**A.** 2.13 µM

**Q.** And the EC50 [7]?
**A.** > 60 µM

**Q.** How did the ID50 [1] turn out when `Cc1c(C(C)c2c(F)cccc2F)nc(SC/C=C/c2ccc([N+](=O)[O-])cc2)[nH]c1=O` (centres undefined) was run?
**A.** 0.283 µM

**Q.** What about the ID50 [2] of the same compound?
**A.** > 20 µM

**Q.** What about the ID50 [3] of the same compound?
**A.** > 20 µM

**Q.** And the EC50 [4]?
**A.** 0.14 µM

**Q.** And the EC50 [5]?
**A.** > 11.3 µM

**Q.** And the EC50 [6]?
**A.** > 11.3 µM

**Q.** And the EC50 [7]?
**A.** > 11.3 µM

**Q.** How did the ID50 [1] turn out when `CCOc1ccc(CSc2nc(Cc3c(F)cccc3F)c(C)c(=O)[nH]2)cc1` was run?
**A.** 0.8 µM

**Q.** And the ID50 [2]?
**A.** > 20 µM

**Q.** What about the ID50 [3] of the same compound?
**A.** > 20 µM

**Q.** What about the EC50 [4] of the same compound?
**A.** 0.37 µM

**Q.** What about the EC50 [5] of the same compound?
**A.** > 62.2 µM

**Q.** And the EC50 [6]?
**A.** 1.19 µM

**Q.** What about the EC50 [7] of the same compound?
**A.** > 62.2 µM

**Q.** How did the ID50 [1] turn out when `Cc1c(Cc2c(F)cccc2F)nc(SCC(=O)c2ccc([N+](=O)[O-])cc2)[nH]c1=O` was run?
**A.** 0.95 µM

**Q.** What about the ID50 [2] of the same compound?
**A.** > 20 µM

**Q.** And the ID50 [3]?
**A.** > 20 µM

**Q.** What about the EC50 [4] of the same compound?
**A.** 0.37 µM

**Q.** What about the EC50 [5] of the same compound?
**A.** > 58 µM

**Q.** What about the EC50 [6] of the same compound?
**A.** 4.18 µM

**Q.** What about the EC50 [7] of the same compound?
**A.** > 58 µM

**Q.** `CCc1c(Cc2c(Cl)cccc2Cl)nc(SC/C=C/c2ccc(C#N)cc2)[nH]c1=O` was tested. Which ID50 [1] did it give?
**A.** 0.188 µM

**Q.** And the ID50 [2]?
**A.** > 20 µM

**Q.** What about the ID50 [3] of the same compound?
**A.** > 20 µM

**Q.** What about the EC50 [4] of the same compound?
**A.** 1.73 µM

**Q.** What about the EC50 [5] of the same compound?
**A.** > 54.8 µM

**Q.** And the EC50 [7]?
**A.** > 54.8 µM

**Q.** What does the source list for `COc1ccc(/C=C/Sc2nc(C(C)c3c(Cl)cccc3Cl)c(C)c(=O)[nH]2)cc1` (centres undefined)?
**A.** ID50 [1]: 0.02 µM; ID50 [2]: > 20 µM; ID50 [3]: > 20 µM; EC50 [4]: 16.2 µM; EC50 [5]: > 55.9 µM; EC50 [6]: > 55.9 µM; EC50 [7]: > 55.9 µM

**Q.** `COc1ccc(/C=C/CSc2nc(C(C)c3c(Cl)cccc3Cl)c(C)c(=O)[nH]2)cc1` (centres undefined) was tested. Which ID50 [1] did it give?
**A.** 0.018 µM

**Q.** What about the ID50 [2] of the same compound?
**A.** > 20 µM

**Q.** What about the ID50 [3] of the same compound?
**A.** > 20 µM

**Q.** And the EC50 [4]?
**A.** 0.009 µM

**Q.** What about the EC50 [5] of the same compound?
**A.** 2.47 µM

**Q.** What about the EC50 [6] of the same compound?
**A.** 3.6 µM

**Q.** What about the EC50 [7] of the same compound?
**A.** 1.26 µM

**Q.** How did the ID50 [1] turn out when `CCc1c(Cc2c(Cl)cccc2Cl)nc(SC/C=C/c2ccc(OC)cc2)[nH]c1=O` was run?
**A.** 0.056 µM

**Q.** What about the ID50 [2] of the same compound?
**A.** > 20 µM

**Q.** And the ID50 [3]?
**A.** > 20 µM

**Q.** What about the EC50 [4] of the same compound?
**A.** 0.0015 µM

**Q.** And the EC50 [5]?
**A.** > 0.19 µM

**Q.** And the EC50 [6]?
**A.** > 0.19 µM

**Q.** What about the EC50 [7] of the same compound?
**A.** > 0.19 µM

**Q.** With `COc1ccc(COCCSc2nc(C(C)c3c(Cl)cccc3Cl)c(C)c(=O)[nH]2)cc1` (centres undefined) as the compound, how does the ID50 [1] read?
**A.** 0.022 µM

**Q.** What about the ID50 [2] of the same compound?
**A.** 57.3 µM

**Q.** And the ID50 [3]?
**A.** > 20 µM

**Q.** What about the EC50 [4] of the same compound?
**A.** 0.063 µM

**Q.** What about the EC50 [5] of the same compound?
**A.** 6.47 µM

**Q.** What about the EC50 [6] of the same compound?
**A.** 8.98 µM

**Q.** What about the EC50 [7] of the same compound?
**A.** 2.5 µM

**Q.** What does the source list for `CCc1c(C(C)c2c(F)cccc2F)nc(SC/C=C/c2ccc(C#N)cc2)[nH]c1=O` (centres undefined)?
**A.** ID50 [1]: 0.048 µM; ID50 [2]: > 20 µM; ID50 [3]: > 20 µM; EC50 [4]: 0.59 µM; EC50 [5]: > 27.2 µM; EC50 [6]: > 27.2 µM; EC50 [7]: > 27.2 µM
